Data taken from ChEMBL document CHEMBL2375262, “Thiazolidin-4-one and thiazinan-4-one derivatives analogous to rosiglitazone as potential antihyperglycemic and antidyslipidemic agents” (2013).

What was measured:
Format in all cases: functional
Mus musculus [1] = assay: Insulin resistance reversal activity in db/db mouse assessed as decrease in plasma insulin level at 30 mg/kg, po qd administered 15 days measured on day 16 by ELISA relative to vehicle-treated control; set-up: scale not given: the % may be the effect or the level left
In short: (§1)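 db/db males, 10-12 weeks, >40 g, baseline glucose 180-300 mg/dl, n=6 per group. Oral suspension in 1% gum acacia given once daily for days 1-15; vehicle controls. At study end, retro-orbital plasma insulin was measured by ELISA. Groups were compared by Dunnett's test.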

Mus musculus [2] = assay: Antidyslipidemic activity in db/db mouse assessed as increase in plasma HDL-cholesterol level at 30 mg/kg, po qd administered 15 days […] relative to vehicle-treated control
Mus musculus [3] = assay: Antidyslipidemic activity in db/db mouse assessed as decrease in plasma total cholesterol level at 30 mg/kg, po qd administered 15 days measured on day 16 […] relative to vehicle-treated control; set-up: scale not given: the % may be the effect or the level left
In short: (§2)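 Male db/db mice, 10-12 weeks old, over 40 g. After a 3-day vehicle run-in, animals with blood glucose 180-300 mg/dl were placed in groups of six and gavaged once daily on days 1-15 with a suspension in 1% gum acacia. Controls received vehicle. Terminal retro-orbital plasma was assayed for triglycerides, total and HDL-cholesterol with colorimetric kits. Dunnett's test was used.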

Mus musculus [4] = assay: Antihyperglycemic activity in db/db mouse assessed as inhibition of post prandial blood glucose level at 30 mg/kg, po qd administered 15 days measured on day 10 by OGTT relative to vehicle-treated control
In short: (§3)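 Male db/db mice, 10-12 weeks, >40 g, with blood glucose 180-300 mg/dl; six per group. Dosed orally once daily in 1% gum acacia on days 1-15, with vehicle controls. Blood glucose was read daily. OGTT on days 10 and 15 after an overnight fast: glucose at -30, 0, 30, 60, 90 and 120 min around an oral 3.0 g/kg glucose load. Activity was taken from AUC versus control; Dunnett's test.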

Mus musculus [5] = assay: Antihyperglycemic activity in db/db mouse assessed as reduction of blood glucose level at 30 mg/kg, po qd measured daily for 15 days relative to vehicle-treated control; set-up: scale not given: the % may be the effect or the level left; in short: as §3
L6 [6] = assay: Antihyperglycemic activity in rat L6 cells assessed as increase in 2-deoxy-[3H]-D-glucose uptake at 10 uM after 18 hrs by liquid scintillation counting analysis relative to control
In short: (§4)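 L6 myoblasts were differentiated to myotubes in DMEM with 2% FBS, then treated for 18 h. After washes, cells took up 3 µCi 2-deoxy-[3H]D-glucose plus 20 µM unlabelled 2-deoxyglucose in HEPES-buffered saline for 15 min. Cells were lysed in 0.1 N NaOH and counted by scintillation; results are % increase over control.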

Mus musculus [7] = assay: Antihyperglycemic activity in db/db mouse assessed as inhibition of post prandial blood glucose level at 30 mg/kg, po qd administered 15 days by OGTT relative to vehicle-treated control; conditions: 360 h; in short: as §3
Mus musculus [8] = assay: Antidyslipidemic activity in db/db mouse assessed as decrease in plasma triglycerides level at 30 mg/kg, po qd administered 15 days measured on day 16 by ELISA relative to vehicle-treated control; set-up: scale not given: the % may be the effect or the level left; conditions: in the assay text read “by colorimetric assay” for “by ELISA”; in short: as §2
3T3-L1 = assay: Induction of adipogenesis in mouse 3T3L1 cells assessed as accumulation of lipid droplets at 10 uM measured on day 9 by Oil Red O staining method relative to control
In short: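 3T3-L1 preadipocytes, 2 days post-confluence, were induced with 0.5 mM IBMX, 0.25 µM dexamethasone and insulin in DMEM/10% FBS with compound present. After 3 days, medium changed to insulin alone, then to DMEM/10% FBS. On day 9, lipid droplets were stained with 0.36% Oil Red O in 60% isopropanol for 30 min and examined by microscope.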

Mus musculus [9] = assay: Antidyslipidemic activity in db/db mouse assessed as increase in plasma HDL-cholesterol level at 100 mg/kg, po qd administered 15 days […] relative to vehicle-treated control
Mus musculus [10] = assay: Antidyslipidemic activity in db/db mouse assessed as decrease in plasma triglycerides level at 100 mg/kg, po qd administered 15 days […] relative to vehicle-treated control; set-up: scale not given: the % may be the effect or the level left
Mus musculus [11] = assay: Antidyslipidemic activity in db/db mouse assessed as decrease in plasma total cholesterol level at 100 mg/kg, po qd administered 15 days […] relative to vehicle-treated control; set-up: scale not given: the % may be the effect or the level left
Mus musculus [12] = assay: Antihyperglycemic activity in db/db mouse assessed as inhibition of post prandial blood glucose level at 100 mg/kg, po qd administered 15 days measured on day 10 by OGTT relative to vehicle-treated control; in short: as §3
Mus musculus [13] = assay: Insulin resistance reversal activity in db/db mouse assessed as decrease in plasma insulin level at 100 mg/kg, po qd administered 15 days measured on day 16 by ELISA relative to vehicle-treated control; set-up: scale not given: the % may be the effect or the level left; in short: as §1
Mus musculus [14] = assay: Antihyperglycemic activity in db/db mouse assessed as reduction of blood glucose level at 100 mg/kg, po qd measured daily for 15 days relative to vehicle-treated control; set-up: scale not given: the % may be the effect or the level left; in short: as §3
Mus musculus [15] = assay: Antihyperglycemic activity in db/db mouse assessed as inhibition of post prandial blood glucose level at 100 mg/kg, po qd administered 15 days by OGTT relative to vehicle-treated control; conditions: 360 h; in short: as §3
L6 [16] = assay: Antihyperglycemic activity in rat L6 cells assessed as increase in 2-deoxy-[3H]-D-glucose uptake at 50 uM after 18 hrs by liquid scintillation counting analysis relative to control; in short: as §4

Compound | Activity (Mus musculus [1]) [%] | Activity (Mus musculus [2]) [%] | Activity (Mus musculus [3]) [%] | inhibition in vivo at 30 mg/kg (Mus musculus [4]) [%] | Activity (Mus musculus [5]) [%] | Activity (L6 [6]) [%] | inhibition in vivo at 30 mg/kg (Mus musculus [7]) [%] | Activity (Mus musculus [8]) [%] | Activity (3T3-L1) [%] | Activity (Mus musculus [9]) [%] | Activity (Mus musculus [10]) [%] | Activity (Mus musculus [11]) [%] | inhibition in vivo at 100 mg/kg (Mus musculus [12]) [%] | Activity (Mus musculus [13]) [%] | Activity (Mus musculus [14]) [%] | inhibition in vivo at 100 mg/kg (Mus musculus [15]) [%] | Activity (L6 [16]) [%]
CN(CCOc1ccc(C2NC(=O)CCS2)cc1)c1ccccn1 (configuration not stated) | 28.8 | 1.46 | 15.1 | -40.8 | 30.4 | 53.5 | -44.9 | 13.2 |  |  |  |  |  |  |  |  | 
CN(CCOc1ccc(C2SCCC(=O)N2C2CC2)cc1)c1ccccn1 (configuration not stated) | 26.6 | 3.38 | 29.5 | -20.4 | 22.4 | 69.5 | -27.9 | 29.9 |  |  |  |  |  |  |  |  | 
CC(C)N1C(=O)CCSC1c1ccc(OCCN(C)c2ccccn2)cc1 (configuration not stated) |  |  |  |  |  | 14.8 |  |  |  |  |  |  |  |  |  |  | 
CCCCN1C(=O)CCSC1c1ccc(OCCN(C)c2ccccn2)cc1 (configuration not stated) |  |  |  |  |  | 35.4 |  |  |  |  |  |  |  |  |  |  | 
CN(CCOc1ccc(C2SCCC(=O)N2Cc2ccccc2)cc1)c1ccccn1 (configuration not stated) | 21.5 | 6.47 | 9.88 | -29.4 | 19.1 | 33 | -42.6 | 25.6 |  |  |  |  |  |  |  |  | 
CCCCN1C(=O)C[S+]([O-])C1c1ccc(OCCN(C)c2ccccn2)cc1 (configuration not stated) | 24.6 | 39.6 | 10.8 | -12.9 | 25.9 |  | -27.2 | 19.2 |  |  |  |  |  |  |  |  | 
CN(CCOc1ccc(C2N(Cc3ccccc3)C(=O)C[S+]2[O-])cc1)c1ccccn1 (configuration not stated) | 20.4 | 20 |  | -6.4 | 22.1 | 45.5 | -20.2 | 18.4 |  |  |  |  |  |  |  |  | 
CCCCN1C(=O)CS(=O)(=O)C1c1ccc(OCCN(C)c2ccccn2)cc1 (configuration not stated) | 28.8 | 25.7 | 7.2 |  | 30.2 | 51.3 |  | 14.7 |  |  |  |  |  |  |  |  | 
CN(CCOc1ccc(C2SCC(=O)N2C2CC2)cc1)c1ccccn1 (configuration not stated) | 31.8 | 8.8 | 12.6 | -26.6 | 25.6 | 67.2 | -40.9 | 15.6 | 3.87 |  |  |  |  |  |  |  | 
CCCCN1C(=O)CSC1c1ccc(OCCN(C)c2ccccn2)cc1 (configuration not stated) | 17.6 | 10.1 | 4.8 | -20.2 | 22.1 |  | -25.4 | 31.8 |  |  |  |  |  |  |  |  | 
CN(CCOc1ccc(C2SCC(=O)N2Cc2ccccc2)cc1)c1ccccn1 (configuration not stated) | 22.4 | 22.2 | 10.2 | -4.3 | 15.4 |  | -16.4 | 9.83 |  |  |  |  |  |  |  |  | 
CN(CCOc1ccc(C2NC(=O)CS2)cc1)c1ccccn1 (configuration not stated) | 27.4 |  | 19.3 | -25.9 | 18.5 | 51.9 | -36.6 | 14 | 5.53 |  |  |  |  |  |  |  | 
CN(C)C(=N)NC(=N)N [METFORMIN] |  |  |  |  |  |  |  |  |  | 6.8 | 12.1 | 14.6 | 29.1 | 37 | 23.7 | 29.7 | 
CN(CCOc1ccc(CC2SC(=O)NC2=O)cc1)c1ccccn1 (configuration not stated) [ROSIGLITAZONE] | 44.8 |  | 26.4 | -33.3 | 53.7 |  | -40.7 | 32.5 | 24 |  |  |  |  |  |  |  | 61.6
